Data published in ChEMBL document CHEMBL4627393, “Discovery of Potent, Selective, and State-Dependent NaV1.7 Inhibitors with Robust Oral Efficacy in Pain Models: Structure-Activity Relationship and Optimization of Chroman and Indane Aryl Sulfonamides” (J Med Chem, 2020).

Columns and labels:
[1] = Tmax in male cynomolgus monkey at 150 mg/kg, po; type: ADME, organism-based, Macaca fascicularis; conditions: in vivo
Method in brief: (§1)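 Cynomolgus monkeys, 3 male and 3 female, were given a single oral gavage dose of 150 mg/kg. Animals were watched for emesis. Tmax was recorded separately for males and females.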

[2] = Cmax in BALB/c mouse at 10 mg/kg, po measured upto 24 hrs by LC/MS-MS analysis; type: ADME, organism-based; parameters: dose 10 mg/kg, route oral; conditions: in vivo
[3] = Half life in Sprague-Dawley rat at 1 mg/kg, iv measured upto 24 hrs by LC/MS-MS analysis; type: ADME, organism-based; conditions: in vivo
[4] = Oral bioavailability in BALB/c mouse at 10 mg/kg measured upto 24 hrs by LC/MS-MS analysis; type: ADME, organism-based; conditions: in vivo
Method in brief: (§2)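 Pharmacokinetics were run with an IV dose of 1 mg/kg and a PO dose of 10 mg/kg. Parameters reported were AUClast, Cmax, CL, T1/2, Vss and %F.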

[5] = Apparent permeability across apical to basolateral side in human Caco2 cells; type: ADME, cell-based; conditions: Caco-2
[6] = Cmax in Sprague-Dawley rat at 1 mg/kg, iv measured upto 24 hrs by LC/MS-MS analysis; type: ADME, organism-based; parameters: dose 1 mg/kg, route intravenous; conditions: in vivo
[7] = Cmax in male cynomolgus monkey at 150 mg/kg, po; type: ADME, organism-based, Macaca fascicularis; parameters: dose 150 mg/kg, route oral; conditions: in vivo
[8] = Clearance in BALB/c mouse at 1 mg/kg, iv measured upto 24 hrs by LC/MS-MS analysis; type: ADME, organism-based; conditions: in vivo
[9] = Volume of distribution at steady state in Sprague-Dawley rat at 1 mg/kg, iv measured upto 24 hrs by LC/MS-MS analysis; type: ADME, organism-based; conditions: in vivo, read-out: Vdss
[10] = AUClast in Sprague-Dawley rat at 10 mg/kg, po measured upto 24 hrs by LC/MS-MS analysis; type: ADME, organism-based; parameters: time < 24 hr, dose 10 mg/kg, route oral; conditions: in vivo
[11] = Drug concentration in brain of formalin-induced C57BL/6 mouse model of nociceptive pain at 30 mg/kg, […]; type: ADME, organism-based; conditions: po
[12] = Metabolic stability in human liver microsomes assessed as metabolic rate at 1 uM preincubated for 5 mins followed by NADPH addition and measured up to 30 mins by LC/MS-MS analysis; type: ADME, Microsome; conditions: 0.5 h
[13] = AUClast in female cynomolgus monkey at 150 mg/kg, po; type: ADME, organism-based, Macaca fascicularis; parameters: dose 150 mg/kg, time 0 - last, route oral; conditions: in vivo
[14] = Lipophilicity, log D of the compound; type: physicochemical; conditions: octanol/water
[15] = Metabolic stability in mouse liver microsomes assessed as metabolic rate at 1 uM preincubated for 5 mins followed by NADPH addition and measured up to 30 mins by LC/MS-MS analysis; type: ADME, Microsome; conditions: 0.5 h
[16] = AUClast in Sprague-Dawley rat at 1 mg/kg, iv measured upto 24 hrs by LC/MS-MS analysis; type: ADME, organism-based; parameters: dose 1 mg/kg, time < 24 hr, route intravenous; conditions: in vivo
[17] = Volume of distribution at steady state in BALB/c mouse at 1 mg/kg, iv measured upto 24 hrs by LC/MS-MS analysis; type: ADME, organism-based; conditions: in vivo, read-out: Vdss; method in brief: as §2
[18] = Apparent permeability across basolateral to apical side in human Caco2 cells; type: ADME, cell-based; conditions: Caco-2
[19] = Unbound drug concentration in plasma of formalin-induced C57BL/6 mouse model of nociceptive pain at 3 mg/kg, po administered 30 mins before formalin stimulation and measured after 40 mins; type: ADME, organism-based; conditions: in vivo
Method in brief: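 Mice were dosed orally at 3 mg/kg 30 min before formalin challenge. Nociceptive behaviour was scored at 0–5 min (phase I) and 10–40 min (phase II). Plasma was collected at the end of the study, and the unbound drug concentration was determined.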

[20] = Tmax in female cynomolgus monkey at 150 mg/kg, po; type: ADME, organism-based, Macaca fascicularis; conditions: in vivo; method in brief: as §1
[21] = Cmax in Sprague-Dawley rat at 10 mg/kg, po measured upto 24 hrs by LC/MS-MS analysis; type: ADME, organism-based; parameters: dose 10 mg/kg, route oral; conditions: in vivo
[22] = Cmax in BALB/c mouse at 1 mg/kg, iv measured upto 24 hrs by LC/MS-MS analysis; type: ADME, organism-based; parameters: dose 1 mg/kg, route intravenous; conditions: in vivo
[23] = Metabolic stability in rat liver microsomes assessed as metabolic rate at 1 uM preincubated for 5 mins followed by NADPH addition and measured up to 30 mins by LC/MS-MS analysis; type: ADME, Microsome; conditions: 0.5 h
[24] = Metabolic stability in dog liver microsomes assessed as metabolic rate at 1 uM preincubated for 5 mins followed by NADPH addition and measured up to 30 mins by LC/MS-MS analysis; type: ADME, Canis lupus familiaris, Microsome; conditions: 0.5 h
[25] = AUClast in male cynomolgus monkey at 150 mg/kg, po; type: ADME, organism-based, Macaca fascicularis; parameters: dose 150 mg/kg, route oral, time 0 - last; conditions: in vivo
[26] = Cmax in female cynomolgus monkey at 150 mg/kg, po; type: ADME, organism-based, Macaca fascicularis; parameters: dose 150 mg/kg, route oral; conditions: in vivo
[27] = AUClast in BALB/c mouse at 10 mg/kg, po measured upto 24 hrs by LC/MS-MS analysis; type: ADME, organism-based; parameters: dose 10 mg/kg, time < 24 hr, route oral; conditions: in vivo
[28] = Metabolic stability in monkey liver microsomes assessed as metabolic rate at 1 uM preincubated for 5 mins followed by NADPH addition and measured up to 30 mins by LC/MS-MS analysis; type: ADME, Macaca mulatta, Microsome; conditions: rhesus monkey, 0.5 h
[29] = Half life in BALB/c mouse at 1 mg/kg, iv measured upto 24 hrs by LC/MS-MS analysis; type: ADME, organism-based; conditions: in vivo
[30] = Oral bioavailability in Sprague-Dawley rat at 10 mg/kg measured upto 24 hrs by LC/MS-MS analysis; type: ADME, organism-based; conditions: in vivo; method in brief: as §2
[31] = Clearance in Sprague-Dawley rat at 1 mg/kg, iv measured upto 24 hrs by LC/MS-MS analysis; type: ADME, organism-based; conditions: in vivo
[32] = AUClast in BALB/c mouse at 1 mg/kg, iv measured upto 24 hrs by LC/MS-MS analysis; type: ADME, organism-based; parameters: time < 24 hr, dose 1 mg/kg, route intravenous; conditions: in vivo
[33] = Half life in Beagle dog at 1 mg/kg, iv administered as infusion for 15 mins by LC/MS-MS analysis; type: ADME, organism-based, Canis lupus familiaris; conditions: in vivo
[34] = Volume of distribution at steady state in Beagle dog at 1 mg/kg, iv administered as infusion for 15 mins by LC/MS-MS analysis; type: ADME, organism-based, Canis lupus familiaris; conditions: in vivo, read-out: Vdss; method in brief: as §2
[35] = Cmax in Beagle dog at 1 mg/kg, iv administered as infusion for 15 mins followed by compound washout and subsequent compound dosing at 5 mg/kg, po measured up to 24 hrs by LC/MS-MS analysis; type: ADME, organism-based, Canis lupus familiaris; conditions: in vivo
[36] = AUClast in Beagle dog at 1 mg/kg, iv administered as infusion for 15 mins by LC/MS-MS analysis; type: ADME, organism-based, Canis lupus familiaris; parameters: dose 1 mg/kg, time 0 - last, route intravenous; conditions: in vivo
[37] = Clearance in Beagle dog at 1 mg/kg, iv administered as infusion for 15 mins by LC/MS-MS analysis; type: ADME, organism-based, Canis lupus familiaris; conditions: in vivo
[38] = Bioavailability in Beagle dog at 1 mg/kg, iv administered as infusion for 15 mins followed by compound washout and subsequent compound dosing at 5 mg/kg, po measured up to 24 hrs by LC/MS-MS analysis; type: ADME, organism-based, Canis lupus familiaris; conditions: in vivo
[39] = Cmax in Beagle dog at 1 mg/kg, iv administered as infusion for 15 mins by LC/MS-MS analysis; type: ADME, organism-based, Canis lupus familiaris; parameters: dose 1 mg/kg, route intravenous; conditions: in vivo
[40] = AUClast in Beagle dog at 1 mg/kg, iv administered as infusion for 15 mins followed by compound washout and subsequent compound dosing at 5 mg/kg, po measured up to 24 hrs by LC/MS-MS analysis; type: ADME, organism-based, Canis lupus familiaris; conditions: in vivo
[41] = Drug concentration in brain of formalin-induced C57BL/6 mouse model of nociceptive pain at 30 mg/kg, po administered 30 mins before formalin stimulation and measured after 40 mins

Row | Cmax [2] | half-life [3] | bioavailability [4] | Papp A→B [5] | Cmax [6] | Vd [9] | AUC(0-t) at 24 h [10] | Drug metabolism [12] | logD [14] | Drug metabolism [15] | AUC(0-t) at 24 h [16] | Vd [17] | Papp B→A [18] | Cmax [21] | Cmax [22] | Drug metabolism [23] | Drug metabolism [24] | AUC(0-t) at 24 h [27] | Drug metabolism [28] | half-life [29] | SMILES | further results
1 | 18 µM | 2.7 h | 99% | 31.5 ×10⁻⁶ cm/s | 2.5 µM | 1 L/kg | 46 µM·h | 0.03 nmol/min/mg | 2.4 | 0.03 nmol/min/mg | 7.9 µM·h | 0.8 L/kg | 36.7 ×10⁻⁶ cm/s | 10.9 µM | 2 µM | 0.04 nmol/min/mg | 0.02 nmol/min/mg | 84 µM·h | 0.03 nmol/min/mg | 2.8 h | Cn1nccc1-c1cc(C(F)(F)F)ccc1[C@H]1CCc2cc(S(=O)(=O)Nc3ncccn3)ccc21 | Tmax [1]: 2 h; Cmax [7]: 66 µM; clearance [8]: 3.3 mL/min/kg; concentration at 40 min [11]: 2.1 µM; AUC(0-t) [13]: 601 µM·h; Cp(f) [19]: 0.343 µM; Tmax [20]: 1.5 h; AUC(0-t) [25]: 684 µM·h; Cmax [26]: 69 µM; bioavailability [30]: 58%; clearance [31]: 4.9 mL/min/kg; AUC(0-t) at 24 h [32]: 8.5 µM·h
2 | 15 µM | 4.2 h | 89% | 28 ×10⁻⁶ cm/s | 2.2 µM | 0.9 L/kg | 114 µM·h | 0 nmol/min/mg | 3.7 | 0 nmol/min/mg | 11 µM·h | 0.9 L/kg | 26.8 ×10⁻⁶ cm/s | 13 µM | 2 µM | 0.01 nmol/min/mg | 0.01 nmol/min/mg | 107 µM·h | 0.02 nmol/min/mg | 4.2 h | Cn1nccc1-c1cc(C(F)(F)F)ccc1[C@H]1CCOc2cc(S(=O)(=O)Nc3ncccn3)ccc21 | half-life [33]: 7.8 h; clearance [8]: 2.7 mL/min/kg; Vd [34]: 0.3 L/kg; Cmax [35]: 10 µM; AUC(0-t) at 0.25 h [36]: 59 µM·h; Cp(f) [19]: 0.728 µM; clearance [37]: 0.5 mL/min/kg; bioavailability [38]: 40%; bioavailability [30]: 100%; Cmax [39]: 6.9 µM; clearance [31]: 3 mL/min/kg; AUC(0-t) [40]: 117 µM·h; AUC(0-t) at 24 h [32]: 12 µM·h
3 | 18 µM | 1.9 h | 83% | 39.5 ×10⁻⁶ cm/s | 2.6 µM | 0.8 L/kg | 112 µM·h | 0 nmol/min/mg | 2.3 | 0.04 nmol/min/mg | 5.5 µM·h | 0.6 L/kg | 36.8 ×10⁻⁶ cm/s | 19 µM | 3 µM | 0.02 nmol/min/mg | 0.02 nmol/min/mg | 63 µM·h | 0.02 nmol/min/mg | 1.5 h | Cc1ccc(-c2cc(C(F)(F)F)ccc2[C@H]2CCOc3cc(S(=O)(=O)Nc4ncccn4)ccc32)cn1 | half-life [33]: 2.5 h; Vd [34]: 0.4 L/kg; Cmax [35]: 8.5 µM; AUC(0-t) at 0.25 h [36]: 19 µM·h; bioavailability [38]: 51%; brain concentration at 40 min [41]: < 1 µM; bioavailability [30]: > 100%; Cmax [39]: 6.5 µM; AUC(0-t) [40]: 50 µM·h; AUC(0-t) at 24 h [32]: 7.6 µM·h
4 | 9.6 µM | 2.8 h | 50% | 37.6 ×10⁻⁶ cm/s | 2.1 µM | 1.2 L/kg | 19 µM·h | 0.02 nmol/min/mg | 2.7 | 0.16 nmol/min/mg | 5.9 µM·h | 0.81 L/kg | 25.4 ×10⁻⁶ cm/s | 2.1 µM | 2 µM | 0.02 nmol/min/mg | 0.02 nmol/min/mg | 62 µM·h | 0.03 nmol/min/mg | 4.3 h | O=S(=O)(Nc1ncccn1)c1ccc2c(c1)OCC[C@@H]2c1ccc(C(F)(F)F)cc1N1CCOCC1 | half-life [33]: 11 h; clearance [8]: 2.5 mL/min/kg; Vd [34]: 0.5 L/kg; AUC(0-t) at 0.25 h [36]: 48 µM·h; clearance [37]: 0.5 mL/min/kg; brain concentration at 40 min [41]: < 1 µM; bioavailability [30]: 31%; Cmax [39]: 4.9 µM; clearance [31]: 5.1 mL/min/kg; AUC(0-t) at 24 h [32]: 12 µM·h
